According to paper PMC7003773 (Clinical Pharmacology in Drug Development, 2019):
Where two headings read alike, the source gives them in different places.

Key:
[1] = cited from earlier work
S. aureus = conditions: neutropenic murine thigh model; cited from earlier work
[2] = Population pharmacokinetic analysis of clinical plasma concentration data; type: in vivo, human
Method in brief: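 Plasma sampled 1, 18, 23 and 36–48 h post-infusion. Assayed by LC-MS/MS (0.5–500 µg/mL), sub-0.5 µg/mL values dropped. Modelled in NONMEM with FOCE, log-normal IIV, stepwise covariates (forward P < .01, backward P < .001) and bootstrap uncertainty. T1/2 taken from 100 000 parameter draws.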

[3] = tested on: Staphylococcus aureus, Streptococcus pyogenes, Streptococcus dysgalactiae, vancomycin-susceptible Enterococcus faecalis; test: MIC distributions from 2017 surveillance program; type: cell-based; conditions: 2017 surveillance data, United States and Europe, 4 most relevant species
Method in brief: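 Isolates came from the 2017 surveillance program: 70 US medical centers across 9 Census regions and 38 centers in 18 European countries. MICs were determined centrally at one reference laboratory by CLSI M07-A10 (2015) dilution methods. Isolate counts: S. aureus n = 8833, S. pyogenes n = 941, S. dysgalactiae n = 312, vancomycin-susceptible E. faecalis n = 1060. Distributions were plotted as histograms on a log MIC axis.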

serum albumin = conditions: intravenous dose; unchanged by drug concentration, renal impairment or hepatic function; cited from earlier work
[4] = final popPK model, typical value

total volume of distribution ([2]; 3-compartment popPK model): ~15 L
T1/2 ([2]; calculated from 100 000 random samples drawn from mean and covariance of estimated model parameters): 8.77 days
Q2, distributional clearance ([2]; final popPK model, no IIV): 0.288 L/h
Q3, distributional clearance ([2]; final popPK model, no IIV): 2.11 L/h
V1, central volume of distribution [2, 4]: 3.04 L
V2 [2, 4]: 8.78 L
V3 [2, 4]: 3.28 L
rightmost histogram bar of the MIC distributions (highest MIC observed) [3]: 0.25
Compound: CN[C@H]1C(=O)N[C@@H]2Cc3ccc(cc3)Oc3cc4cc(c3O[C@@H]3O[C@H](C(=O)O)[C@@H](O)[C@H](O)[C@H]3NC(=O)CCCCCCCCC(C)C)Oc3ccc(cc3Cl)[C@@H](O)[C@@H]3NC(=O)[C@H](NC(=O)[C@@H]4NC(=O)[C@@H](NC2=O)c2cc(cc(O)c2Cl)Oc2cc1ccc2O)c1ccc(O)c(c1)-c1c(O[C@H]2O[C@H](CO)[C@@H](O)[C@H](O)[C@@H]2O)cc(O)cc1[C@@H](C(=O)NCCCN(C)C)NC3=O [dalbavancin]
total volume of distribution (Vd) [1]: ~16 L
total drug clearance ([1]; healthy subjects): approximately 0.04 L/h
fraction of dose excreted as minor metabolite ([1]; healthy volunteers, 1000 mg intravenous dose of dalbavancin, by 42 days postdose): 12%
fraction of dose excreted in the feces ([1]; healthy volunteers, 1000 mg intravenous dose, by 42 days postdose): one‐third
fraction of dose excreted in urine unmodified ([1]; healthy volunteers, 1000 mg intravenous dose): one‐third
terminal half-life ([1]; intravenous): > 14 days
total drug clearance ([1]; patients): ~0.058 L/h
2-log kill target, fAUC/MIC (S. aureus): 111.1
fraction bound to serum albumin / plasma protein (serum albumin): approximately 93%
